Compounds with a hit are over-represented: about 4.6% of the library has one in this group of screens.
OX1R antag-1 = blocks the human orexin 1 receptor. O43613. OX1R-expressing cells, FRET antagonist read-out. inhibition, % at 6.6 µM. hit rate 1.8% among 330,000. AID 485270; in the data active means inhibition mostly above about 38%, no sharp cut-off; inactive means mostly below about 40%;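 further: 0% = agonist challenge alone and 100% = reference antagonist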
TAAR1 ag = agonists of human TAAR1 | CHO RD-HGA16 TAAR1, Fluo-8 calcium fluorescence; vehicle wells 0%, saturating PEA agonist 100% | activation, % at 3 µM | hit rate 0.99% among 360,000;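 active means activation above the mean activation of all test compounds in the run plus 3 SD, cut at about 38% in these data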
Target sequence (Q96RJ0 whole entry, looked up): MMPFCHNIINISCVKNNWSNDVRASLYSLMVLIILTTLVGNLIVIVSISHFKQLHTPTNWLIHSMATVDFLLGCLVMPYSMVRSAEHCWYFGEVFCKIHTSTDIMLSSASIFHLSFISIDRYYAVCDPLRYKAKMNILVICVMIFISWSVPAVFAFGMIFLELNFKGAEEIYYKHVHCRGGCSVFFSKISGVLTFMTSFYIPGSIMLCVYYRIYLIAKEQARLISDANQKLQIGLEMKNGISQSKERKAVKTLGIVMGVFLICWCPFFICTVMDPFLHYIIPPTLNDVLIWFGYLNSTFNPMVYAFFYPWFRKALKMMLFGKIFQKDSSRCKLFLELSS
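Test system: RD-HGA16 (CHO) cells co-expressing Gα16 and hTAAR1 | Doses: Single dose, 3 µM | Schedule: 17-24 h seeding, 75 min 37 °C dye, 30 min RT | Evaluation: % activation from peak over basal fluorescence ratio, DMSO-to-PEA scaled | Technique: Kinetic Fluo-8 calcium fluorescence | Benchmarks: Low control DMSO, high control PEA (EC100)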
OX1R antag-2 = human HCRTR1 antagonism; inhibition, % at 5 µM; hit rate 0.43% among 330,000; AID 434989; O43613; CHO/OX1R cells, Fluo-8 calcium fluorescence, orexin A;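 active means inhibition above its plate's threshold, mean inhibition of all tested compounds on the plate plus 3 SD, cut at about 37% in these data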;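 further: 0% = orexin A challenge wells and 100% = SB-334867-A antagonist wells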
CHO parental Ca = counter-screen: ATP calcium response change in parental CHO cells; AID 463079; inhibition, % at 5.6 µM; hit rate 0.63% among 330,000; parental CHO-K1, ATP-induced calcium, Fluo-8 fluorescence;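 active means inhibition above that plate's mean sample inhibition plus 3 SD, cut at about 26% in these data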;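 further: 0% = ATP-challenged DMSO wells and 100% = DMSO wells without ATP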
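Material: Parental CHO cells | Reagent: ATP | Compound dosing: Single nominal dose of 5.6 µM per compound | Detection: Intracellular calcium via Fluo-8 no-wash fluorescent dye | Read-out: % inhibition of ATP-induced calcium mobilization | Benchmarks: Low control ATP plus DMSO, high control DMSO only | Replicates: Singlicate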
TAAR1 antagonist = human TAAR1 antagonism | Q96RJ0 | hit rate 1.5% among 360,000 | inhibition, % at 3 µM | CHO RD-HGA16 TAAR1, Fluo-8 calcium fluorescence, antagonist;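 active means inhibition above a per-plate cutoff, the mean inhibition of test compounds on that plate plus 3 SD, cut at about 49% in these data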;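 further: 0% = DMSO plus EC80 beta-PEA response and 100% = DMSO alone without agonist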
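test system = CHO RD-HGA16 cells bearing hTAAR1 | replication = singlicate | controls = DMSO-only wells and EC80 β-PEA-stimulated wells | reagent = EC80 β-phenethylamine stimulus | read-out basis = percent inhibition of PEA-evoked calcium signal, max/basal emission ratio | schedule = seeding 17-24 h prior, 75-min 37 °C, 30-min RT dye loading | signal = kinetic Fluo-8 calcium fluorescence measurement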
GPR7 antag = antagonists of human GPR7 (neuropeptides B/W receptor 1). inhibition, % at 4.4 µM. hit rate 1.1% among 290,000. AID 1861. GPR7-expressing cells, fluorescence antagonist assay; in the data active means inhibition above about 16%, passing the limit was not always enough;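 further: cells stimulated with the agonist NPW; 0% = agonist with vehicle and 100% = vehicle without agonist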
Target sequence (P48145 whole entry, looked up): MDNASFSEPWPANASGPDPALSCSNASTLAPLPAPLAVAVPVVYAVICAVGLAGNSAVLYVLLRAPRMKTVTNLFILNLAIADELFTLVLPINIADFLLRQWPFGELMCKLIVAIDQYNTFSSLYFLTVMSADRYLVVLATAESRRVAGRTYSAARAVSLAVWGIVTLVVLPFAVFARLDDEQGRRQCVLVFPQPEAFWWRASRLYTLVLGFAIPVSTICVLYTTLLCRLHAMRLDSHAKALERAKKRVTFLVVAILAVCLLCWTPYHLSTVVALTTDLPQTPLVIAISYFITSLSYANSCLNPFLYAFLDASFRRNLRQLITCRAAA
GPR7 antag conf = confirmation of human GPR7 antagonists. shares compounds with GPR7 antag. GPR7-expressing cells, calcium fluorescence antagonist mode. inhibition, % at 4.4 µM. hit rate 52% among 2,400. AID 1952; in the data active means inhibition above about 24%;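 further: stimulated with the GPR7 agonist NPW; 0% = agonist plus vehicle and 100% = vehicle alone without agonist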
MCHR1 antagonist = MCHR1 (human) antagonism in GPR7 counter-screen | shares compounds with GPR7 antag | MCHR1-expressing cells, fluorescence antagonist assay | inhibition, % at 4.4 µM | hit rate 62% among 2,400 | AID 2148; in the data active means inhibition above about 22%;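 further: 0% = vehicle with agonist and 100% = vehicle without agonist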
An asterisk follows results filed as active; nt = no result shown.

SMILES | OX1R antag-1 | TAAR1 ag | OX1R antag-2 | CHO parental Ca | TAAR1 antagonist | GPR7 antag | others
Cc1ccc(CNCCc2ccc(F)cc2)s1 | -8 | 29 | -18 | -15 | -17 | -12
COc1cc(OC)c(OC)cc1CNCCc1ccc(F)cc1 | nt | 5 | nt | nt | -25 | 13
O=[N+]([O-])c1ccc(N2CCCCCC2)c2nonc12 | 103* | 162* | 102* | 93* | 66* | 41* | GPR7 antag conf=51*;MCHR1 antagonist=61*
CCOC(=O)C1(c2ccccc2)CCN(CCC(C#N)(c2ccccc2)c2ccccc2)CC1 | 18 | -1 | -49 | -25 | 1 | nt
CCCCCN1C(=O)c2cc(OC)ccc2[C@@]2(C(=O)OCC)Cc3cc(Cl)ccc3[C@@H]12 | nt | 4 | nt | nt | 4 | nt
O=c1[nH]c2ccccc2n1C1CCN(C(c2cccs2)c2nnnn2Cc2ccccc2)CC1 (stereo not drawn) | nt | 9 | nt | nt | 33 | nt
COC(=O)C1=C(c2ccc(F)cc2OCc2ccccc2)C[C@@H]2CC[C@H]1N2C(=O)NCc1ccc(C(F)(F)F)cc1 | 16 | 23 | 15 | -19 | 53* | nt
O=C(Nc1cccc(Cl)c1)OC1CN2CCC1CC2 (stereo not drawn) | 57 | 7 | 21 | 46* | 24 | 22* | GPR7 antag conf=53*;MCHR1 antagonist=58*
CCOc1ccc(Cl)cc1CNCCc1ccccc1F | 15 | 0 | -32 | -18 | 0 | 33* | GPR7 antag conf=49*;MCHR1 antagonist=37*
C=CCn1c(O)c(C(C)=NCCc2ccccc2)c(=O)[nH]c1=O | 5 | 40* | -1 | -16 | 13 | -1
COc1ccc2nc(-c3ccc(CN4CCC(n5c(=O)[nH]c6cc(Cl)ccc65)CC4)cc3)c(-c3ccccc3)nc2c1 | nt | 0 | nt | nt | -10 | nt
O=C1NCN(c2ccccc2)C12CCN(C(c1nnnn1-c1ccc3c(c1)OCCO3)C1CC1)CC2 (stereo not drawn) | nt | 12 | nt | nt | 9 | nt
OC12CCCCC1C(c1ccccc1)NCC2 (stereo not drawn) | -2 | 1 | 4 | 5 | -3 | 23* | GPR7 antag conf=8;MCHR1 antagonist=-1
CC12C=CC(=O)CC1CCC1C2CCC2(C)C(O)C(O)CC12 (stereo not drawn) | nt | 22 | nt | nt | 58* | nt
COc1cc(CNCCc2c[nH]c3ccccc23)cc(OC)c1 | -4 | 16 | -10 | -3 | 5 | 38* | GPR7 antag conf=22;MCHR1 antagonist=31*
Cc1cccc(C)c1-n1nnnc1C(CCc1ccccc1)N1CCC2(CC1)C(=O)NCN2c1ccccc1 (stereo not drawn) | nt | 1 | nt | nt | -18 | nt
O=C1NC(=S)NC(=O)C1=Cc1ccc(OCC(=O)N2CCCC2)cc1 | 7 | 0 | -1 | -2 | 3 | 8
O=C(CCc1ccccc1)N1Cc2cc(N3CCOCC3)ccc2-n2nncc2C1 | nt | 1 | nt | nt | -19 | nt
Cn1c(=O)c2c(nc(-c3ccc(N(CCCl)CCCl)cc3)n2C)n(C)c1=O | nt | 0 | nt | nt | 9 | nt
COC(=O)C1C(c2ccccc2)CC2CCC1N2C (stereo not drawn) | nt | 1 | nt | nt | -15 | nt
O=C(c1cc2cc(Br)ccc2[nH]1)N1CCC2(CC1)OCCO2 | 2 | 1 | -16 | -4 | -17 | 7
Cc1ccc(OC(=O)N(C)C[C@@H]2OCc3ccccc3-c3c(n(C)c4ccccc34)C(=O)N([C@H](C)CO)C[C@H]2C)cc1 | nt | 8 | nt | nt | 8 | nt
COc1cc2c(c(OC)c1)C(=O)OC(C)CCCC(=O)CCCCC2 (stereo not drawn) | 21 | -1 | -22 | -24 | 8 | -6
COc1ccc(-c2nn(CCC#N)cc2C(=O)Nc2cccc([N+](=O)[O-])c2)cc1OC | nt | 5 | nt | nt | 13 | -18
COC(=O)C1C(c2ccc(Cl)cc2)CC2CCC1N2C (stereo not drawn) | nt | 2 | nt | nt | -14 | nt
SMILES | OX1R antag-1 | TAAR1 ag | OX1R antag-2 | CHO parental Ca | TAAR1 antagonist | GPR7 antag | others
NCCc1ccc(OCc2ccccc2)c(OCc2ccccc2)c1 | -7 | 55* | 11 | 22 | 46 | nt
O=C1NC(=O)C(CCc2ccncc2)(CCc2ccncc2)C(=O)N1CCc1ccccc1 | 5 | 9 | -27 | -9 | 3 | -16
CN(C)C(=O)Oc1ccc2nnc3ccnn3c2c1 | 36* | -2 | -6 | -4 | 11 | -15
CN1CCN(Cc2c(F)cccc2Cl)CC1 | nt | 4 | nt | nt | 4 | -6
CN(C)c1ccc(-[n+]2c(-c3ccccc3)cc(-c3ccccc3)cc2-c2ccccc2)cc1 | nt | 13 | nt | nt | 34 | 59* | GPR7 antag conf=79*;MCHR1 antagonist=78*
COC(=O)C[C@]1(C(=O)OC)CN(C#N)N(c2ccc(Cl)cc2)C12c1ccccc1-c1ccccc12 | -5 | 7 | -8 | -11 | -9 | 24*
Cc1occc1C(=O)N1CCC2(CC1)OCCO2 | 11 | 5 | -14 | -9 | 2 | 33* | GPR7 antag conf=2;MCHR1 antagonist=-3
CN(C)C(Cc1ccccc1)C(=O)c1ccccc1 (stereo not drawn) | 12 | 6 | -12 | -21 | -12 | -5
OC(CNC1CCCCCCC1)c1ccccc1 (stereo not drawn) | 16 | nt | -24 | -19 | nt | 22* | GPR7 antag conf=6;MCHR1 antagonist=-4
CCCCn1c(=O)c(C(=O)Nc2ccccc2F)c(O)c2ccccc21 | 6 | 1 | -12 | 12 | -31 | 96* | GPR7 antag conf=-29;MCHR1 antagonist=-3
CCCCCOc1ccc(C)cc1CN(CCCl)CCCl | 4 | 1 | -31 | -15 | -10 | 30*
c1ccc(-c2cc(-c3ccccc3)[n+](-c3ccccc3)c(-c3ccccc3)c2)cc1 | 31 | 7 | 84* | 84* | 72* | 97* | GPR7 antag conf=93*;MCHR1 antagonist=87*
CN1C(=O)C(=Cc2ccc(N3CCCCCC3)o2)C(=O)N(C)C1=S | 7 | 16 | 7 | 5 | -7 | -3
COc1cccc(C(=O)C2CN(C)CC2c2ccc(Cl)cc2)c1 (stereo not drawn) | 19 | 4 | -13 | -10 | 0 | 16
O=C1NCN(c2ccccc2)C12CCN(C(c1cc3ccccc3o1)c1nnnn1Cc1ccccc1)CC2 (stereo not drawn) | nt | 2 | nt | nt | 39 | nt
Cc1c(C=C2C(=O)NC(=O)NC2=O)c(=O)n(-c2ccccc2)n1C | 13 | 3 | -4 | -5 | 2 | -10
COC(=O)C1=C(c2cc3ccccc3o2)C[C@@H]2CC[C@H]1N2C(=O)NCc1cccc2ccccc12 | 69* | 7 | 31 | -14 | 6 | nt
O=[N+]([O-])c1ccc(N2CCCNCC2)c2ncccc12 | 40* | 3 | -6 | -3 | 8 | -5
Cc1cccc(NP(=O)(Oc2ccccc2F)Oc2ccccc2F)c1C | 20 | 8 | 6 | 47* | 54* | -4
CCCCn1nnnc1C(c1cccs1)N1CCC2(CC1)C(=O)NCN2c1ccccc1 (stereo not drawn) | nt | 1 | nt | nt | 24 | nt
CN[C@H]1C[C@H]2O[C@@](C)([C@H]1OC)n1c3ccccc3c3c4c(c5c6ccccc6n2c5c31)C(=O)NC4 | -18 | nt | -28 | -14 | nt | 30*
